Assay outcomes deposited in PubChem by Johns Hopkins Ion Channel Center.
The list is not random: actives were taken first. Their share in the collection is about 3.5%.
MrgX1 ag = agonists of human MrgX1 receptor. actives 0.44% (n = 310,000). B-score at 10 µM. MrgX1-HEK293 cells, Fluo-4 calcium fluorescence, agonist mode; hits give high values. Q96LB2;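 active = calcium response B-score plate-corrected fluorescence ratio at least 3 library SD, with starting fluorescence B-score inside 5 SD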
Target sequence (Q96LB2 whole entry, looked up): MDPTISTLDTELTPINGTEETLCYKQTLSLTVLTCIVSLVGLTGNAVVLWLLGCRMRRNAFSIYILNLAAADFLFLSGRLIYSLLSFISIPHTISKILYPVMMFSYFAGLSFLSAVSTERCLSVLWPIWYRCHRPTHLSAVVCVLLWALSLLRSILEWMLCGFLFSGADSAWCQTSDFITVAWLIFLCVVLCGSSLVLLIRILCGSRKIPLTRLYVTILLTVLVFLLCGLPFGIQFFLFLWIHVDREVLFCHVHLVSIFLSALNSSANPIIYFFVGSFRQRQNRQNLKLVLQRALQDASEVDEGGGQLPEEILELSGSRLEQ
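Assay system: stable human MrgX1 HEK293 cell line. Quantity: 15,000 cells per well. Schedule: cells plated overnight, dye loaded 0.5 h 37 °C, 0.5 h room temperature. Detection: Fluo-4 NW calcium-flux fluorescence, kinetic read. Read-out basis: peak-minus-minimum fluorescence over baseline, converted to B scores. Control set: positive and negative control wells on each plate.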
MrgX1 antag = antagonists of human MrgX1 receptor; MRGX1-HEK293 calcium flux, Fluo-4, BAM8-22 antagonism; hits give low values; B-score at 10 µM; actives 1.3% (n = 310,000);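 active = calcium-response B-score plate-corrected more than 3 library SD below zero, starting fluorescence within 5 deviations, no agonist response on first addition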;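 also: peak minus trough fluorescence over baseline after final BAM8-22 challenge near maximal dose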
RGS4 inh = inhibitors of human RGS4. actives 0.45% (n = 310,000). HEK293 M3R/RGS4 inducible, Fluo-4 calcium flux; hits give high values; triggered by carbachol at its EC20. B-score at 10 µM. P49798;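 active = B-score, a plate-corrected calcium signal, over three deviations above library mean, with baseline fluorescence within five deviations of library mean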;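 also: RGS4 expression induced by doxycycline in cells with stable M3 receptor; B-score is computed from the integrated fluorescence ratio over baseline after carbachol; higher B-score means a larger calcium signal and so more RGS4 inhibition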
Target sequence (P49798 whole entry, looked up): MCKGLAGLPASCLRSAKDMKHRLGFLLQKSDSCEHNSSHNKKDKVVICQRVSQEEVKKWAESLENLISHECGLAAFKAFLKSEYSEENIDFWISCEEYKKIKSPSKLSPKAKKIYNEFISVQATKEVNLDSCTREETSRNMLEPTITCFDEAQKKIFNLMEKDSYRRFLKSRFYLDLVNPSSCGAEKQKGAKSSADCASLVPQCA
RGS4 act = RGS4 potentiation or activation; HEK293 M3R/inducible RGS4, carbachol calcium flux Fluo4; hits give low values; B-score at 10 µM; actives 0.92% (n = 310,000); AID 463111;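 active = B-score of the integrated calcium signal more than 4 SD below the library mean, with starting fluorescence not abnormally high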;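 also: negative B-score means reduced calcium response which marks RGS4 activation or potentiation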
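System: HEK293 FlpIn-TREx cells, stable M3R, doxycycline-inducible RGS4. Timing: overnight RGS4 induction, 30 min dye load 37 °C, 20 min compound RT. Also added: carbachol, ECmax concentration. Measured by: Fluo4 fluorescence kinetic imaging of calcium. Evaluation: integrated calcium ratio converted to B score.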
MrgX1 PAM = human MrgX1 positive allosteric modulation, primary screen; Q96LB2; MrgX1-HEK293, Fluo-4 calcium flux, FDSS; hits give high values; B-score at 10 µM; actives 0.63% (n = 310,000); AID 588675;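 active = plate-corrected calcium response at least 3 library SD above typical, normal starting fluorescence, not activating the receptor alone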;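 also: compound read alongside a low EC10 to EC30 dose of BAM8-22 agonist; peak minus trough fluorescence over baseline measured at the second addition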
Starred values were filed as active, the others as inactive; i = inactive; · = no result given; ! = not confirmed by another sample.

SMILES	MrgX1 ag	MrgX1 antag	RGS4 inh	RGS4 act	MrgX1 PAM
CCOC(=O)N1CCN(S(=O)(=O)c2ccc(OC)c(Cl)c2Cl)CC1	i	i	i	i	i
COc1ccccc1-n1c(-c2ccccc2)c[n+]2c1CCc1ccccc1-2	i	i	i	-7.94*!	i
CCOC(=O)N1CCN(c2cc(NCCC(=O)O)c3c4c(onc24)-c2ccccc2C3=O)CC1	i	i	·	·	i
CC(C)C(O)(C#CCN1CCCCC1)c1ccccc1 (centres undefined)	i	i	i	-7.19*	i
NC(=O)CSC1=N/C(=C\c2ccco2)C(=O)N1c1ccc(OC(F)F)cc1	i	i	i	i	i
CC1Cc2ccccc2N1C(=O)CSc1nc2c(c(=O)n(C)c(=O)n2C)n1Cc1ccccc1 (centres undefined)	i	i	i	-7.23*	i
CCOC(=O)c1ccc(Nc2ncccc2[N+](=O)[O-])cc1	i	-5.8*	i	i	i
CN1c2ccccc2-c2nc3ccccc3n2C1c1ccncc1 (centres undefined)	i	i	i	i	i
CC(C)CN=Cc1c(O)c([N+](=O)[O-])cc2oc3c(c12)CCCC3	i	-6.22*	i	i	i
COc1ccc(N(CC(=O)NCCSCc2ccc(C)cc2)S(=O)(=O)c2ccccc2)cc1	i	i	i	i	i
CCN(CC)CCCNC(=O)CSc1c2c(nc3cc(Cl)ccc13)CCCC2	i	i	i	-7.23*	i
O=C(N/N=C/c1cccc(C(F)(F)F)c1)c1cc2c(s1)-c1ccccc1CC2	i	-7.79*	i	i	i
CC1CCN(CC(=O)Nc2ccc(N3CCCCCC3)cc2)CC1	i	i	i	-6.99*	i
Cc1c(/C(O)=C2/C(=O)C(=O)N(CCN(C)C)C2c2ccc(C(C)C)cc2)cnn1-c1ccccc1 (centres undefined)	i	i	i	i	i
N#C/C(=C/c1ccc(N2CCCCC2)o1)C(=O)Nc1ccc(Cl)cc1	i	-7.83*	i	i	i
CCOc1cc(C)c(Cl)cc1S(=O)(=O)NCc1ccc2c(c1)OCO2	i	i	i	i	i
Cc1ccc(N(C(=O)c2snc(C(N)=O)c2N)C(C(=O)NCC2CCCO2)c2ccc3ncccc3c2)cc1 (centres undefined)	·	·	i	i	·
COC(=O)CN1C(=S)N(c2ccc(OC)cc2)C(=O)/C1=C/c1ccc(N2CCOCC2)cc1	i	-6.06*	i	i	i
CC(=O)OCCn1c2nc(=O)[nH]c(=O)c-2nc2cc(C)c(C)cc21	i	i	i	-7.65*	i
C/C(CCc1oc2ccccc2c1-c1ccc(C)o1)=N/O	28.3*	i	i	i	i
O=C(N=Nc1ccc(NOC(=O)c2ccccc2Br)cc1)c1ccccc1O	i	i	i	i	12*
Cc1ccc2c(c1)N(C(=O)CCC(=O)NCCN1CCOCC1)CC(C)O2 (centres undefined)	i	i	i	i	i
COc1ccc(CNC(=O)C2CCC(CNc3nc(=S)[nH]c4ccccc34)CC2)cc1 (centres undefined)	i	i	i	i	12.3*
CN1CCN(CC/C=C2/c3ccccc3Sc3ccc(S(=O)(=O)N(C)C)cc32)CC1	i	i	i	i	i
C=CCCCCc1nc2ccccc2c(=O)n1N	i	i	i	i	i
SMILES	MrgX1 ag	MrgX1 antag	RGS4 inh	RGS4 act	MrgX1 PAM
CCN(Cc1ccccc1)c1ccc(/C=C(\C#N)c2ccccn2)cc1	i	i	i	i	i
CCN(CC)c1ccc(/C=C(/C#N)C(=O)NCc2ccccc2)o1	i	i	i	i	7.02*
COc1ccc(N2C(=O)C(CN3CCCCC3)C2c2ccccc2)cc1 (centres undefined)	i	i	i	i	i
CC(C)(C)c1ccc(/C=C/C(=O)Nc2nncs2)cc1	i	-4.84*	i	i	i
O=C(N/N=C/C=C/c1ccccc1)C(O)c1ccccc1 (centres undefined)	i	-5.9*	i	i	i
CCOc1ccc(C2CC(c3cccc(Cl)c3)n3nc(N)nc3N2)cc1 (centres undefined)	i	i	i	i	i
Cc1cc(NS(=O)(=O)c2ccc(NC(=O)COc3ccccc3[N+](=O)[O-])cc2)no1	i	i	i	i	i
c1cc2c3c(cccc3c1)NC1(CCCCCC1)N2	i	i	i	i	i
CCC(CC)c1nnc(NC(=O)CCS(=O)(=O)Cc2ccccc2)s1	i	i	i	i	i
O=C(COC(=O)C12CC3CC(CC(O)(C3)C1)C2)NC(=O)NCc1ccco1	i	i	i	i	i
CN1/C(=C/c2cccc[n+]2C)Sc2ccccc21	i	i	i	-7.53*	i
CCOc1ccc(-c2[nH]ncc2-c2ccc(Cl)cc2)c(O)c1	i	-13.2*	i	i	12.7*
COc1ccc(Cl)cc1NC(=O)CC(=O)Nc1cc(Cl)ccc1OC	i	i	i	i	i
COc1ccc(OCCN(C)CC(=O)Nc2c(C)cccc2C)cc1	i	i	i	i	i
Cc1nc(NC(=O)COC(=O)C2=NNC(=O)CC2)c(Cl)cc1Cl	i	i	i	i	i
Cc1ccc(C2CC(=O)NC(SCc3ccccc3)=C2C#N)o1 (centres undefined)	29.6*	i	i	i	i
CN(C)CCC#CC1(O)c2ccccc2-c2ccccc21	i	i	i	i	i
CC(C)OC(=O)C1=C(N)N2C(=O)CSC2=C(C(=O)OC(C)C)C1	i	i	i	i	i
COc1ccccc1/C=c1\sc2nc(-c3ccco3)nn2c1=O	i	i	i	i	i
CCCCCCCCCCCCN1[C@@H](CC(=O)O)c2cc(F)ccc2S1(=O)=O	i	i	i	-7.69*	i
Cc1ccc(S(=O)(=O)CCCS(=O)(=O)c2ccc(C)cc2)cc1	i	i	i	i	i
Cc1noc(C)c1COC(=O)c1cccc(S(=O)(=O)N2c3ccccc3CC2C)c1 (centres undefined)	i	i	i	-7.4*	i
